Screening data from PubChem.
In the library only some 27% were active in any assay of this set; here they are far more common.
CYP2C19 activ: cytochrome P450 2C19 (human) activation; P33261; recombinant CYP2C19, luciferin-H EGE luminescence; active compounds read high; 0 = fully inhibited enzyme, 1 = untreated enzyme; activation factor at 5 µM; 96,000 tested, under 10 active; AID 1025;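 active = activation factor of at least 2 at 5 µM in the primary screen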;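 note: 0 = wells with 2.5 mM tranylcypromine and 1 = vehicle-only wells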
Target sequence (P33261 whole entry, looked up): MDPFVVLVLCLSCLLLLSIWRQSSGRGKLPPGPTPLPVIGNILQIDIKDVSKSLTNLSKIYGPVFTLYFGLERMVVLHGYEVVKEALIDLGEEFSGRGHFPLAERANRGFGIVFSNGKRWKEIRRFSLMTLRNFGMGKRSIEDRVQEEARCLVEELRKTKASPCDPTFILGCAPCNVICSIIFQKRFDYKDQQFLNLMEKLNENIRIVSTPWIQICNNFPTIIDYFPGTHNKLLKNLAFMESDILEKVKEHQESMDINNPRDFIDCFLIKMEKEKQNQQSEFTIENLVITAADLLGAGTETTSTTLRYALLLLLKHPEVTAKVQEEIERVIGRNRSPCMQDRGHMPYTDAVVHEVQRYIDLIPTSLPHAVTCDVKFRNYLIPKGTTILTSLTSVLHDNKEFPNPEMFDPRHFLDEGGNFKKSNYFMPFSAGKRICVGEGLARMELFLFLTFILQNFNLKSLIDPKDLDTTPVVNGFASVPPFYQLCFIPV
CYP2C9 activ: increases human cytochrome P450 2C9 activity | AID 1024 | actives 1.4% (n = 96,000) | P11712 | activation factor at 5 µM | recombinant CYP2C9, luciferin-H conversion, luminescence; active compounds read high; factor 1 = untreated enzyme, 0 = blocked;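 active = activation factor of 2 or more for CYP2C9 at a 5 µM dose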;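 note: 0 = sulfaphenazole-blocked wells and 1 = vehicle-only wells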
Cav32 inh: blocks human Cav3.2 T-type calcium channel. O95180. Cav3.2-expressing cells, Fluo-4 calcium fluorescence FDSS; active compounds read low. B-score at 10 µM. actives 4% (n = 100,000). AID 449739;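 active = single-dose well whose peak fluorescence ratio is a statistical outlier from its plate by either plate-standardised score or position-corrected B-score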
CYP2C19 inhib: human CYP2C19 inhibition. P33261. CYP2C19 Supersomes, luciferin-H EGE luminescence, 30 min. inhibition, % at 5 µM. actives 21% (n = 96,000). AID 778;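 active = CYP2C19 inhibition above a set limit at 5 µM in the primary screen, cut at about 50% in these data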;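 note: plate controls were negative control wells for no effect and 2.5 mM tranylcypromine positive control for full effect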
HIV Rev-RRE inh: disrupts HIV-1 Rev binding to RRE RNA; Rev peptide-RRE RNA binding, FRET; inhibition, % at 8 µM; actives 0.79% (n = 97,000); AID 704;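 active = inhibition above the screen-wide mean plus 3 SD, cut at about 35% in these data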;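 note: 0% = median DMSO wells and 100% = median Neomycin B control wells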
Target sequence (P05866 whole entry, looked up): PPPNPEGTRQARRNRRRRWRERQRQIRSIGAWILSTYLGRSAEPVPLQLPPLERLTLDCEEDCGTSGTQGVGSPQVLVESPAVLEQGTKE
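System: Cy5-labelled duplex RRE RNA binding fluorescein-labelled HIV Rev peptide; Signal: fluorescein-to-Cy5 FRET, 480 nm excitation; Also added: labelled Rev peptide; Compound: one concentration, 8 µM nominal; Buffer or medium: HEPES pH 7.5 salt buffer with EDTA; Read-out: % inhibition of FRET ratio versus controls; Schedule: 5 min preincubation and 15 min binding, 25 °C.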
CYP2C9 inhib: blocks human cytochrome P450 2C9. P11712. CYP2C9 Supersomes, luciferin-H conversion, luminescence. inhibition, % at 5 µM. actives 20% (n = 96,000);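 active = blocking of liver enzyme CYP2C9 beyond about 50% at 5 µM, limit read from the data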
Active calls of the source: *; · = not tested or not shown.

SMILES	CYP2C19 activ	CYP2C9 activ	Cav32 inh	CYP2C19 inhib	HIV Rev-RRE inh	CYP2C9 inhib
CC(C)CC(NS(=O)(=O)c1ccc2c(c1)oc(=O)n2C)C(=O)NCc1cccnc1 (configuration not stated)	0.5	1	0.567	53.4*	9.1	-2.4
O=C(NCc1ccco1)C1CCN(c2nc3ccccc3n2Cc2ccc(F)cc2)CC1	0.8	0.5	-8.27*	24.1	2.7	46.6
CCOC(=O)c1ccccc1NC(=O)c1ccc(N(C)S(C)(=O)=O)cc1	0.7	0.7	-0.328	33.0	21.2	28.5
COc1cccc(OCCOc2ccccc2OC(C)C)c1	0.1	0.8	-1.67	90.1*	17.6	21.6
COc1cccc(C(=O)N(c2ccc(OC)cc2OC)C2C=CS(=O)(=O)C2)c1 (configuration not stated)	0.7	0.8	-0.0127	28.4	5.4	19.9
COC(=O)COc1ccc(S(=O)(=O)NCC2CCCO2)cc1Cl (configuration not stated)	0.8	1.1	1.88	16.6	2.2	-5.5
CC1(C)CC(=O)C2=C(C1)Nc1ccccc1NC2c1nc2ccccc2[nH]1 (configuration not stated)	1.1	1.2	-0.444	-10.6	-0.3	-16.6
Cc1ccccc1C(=O)Nc1cccc(NC(=O)c2ccc(-c3ccc(Br)cc3)o2)c1	0.8	0.4	·	17.5	-2.6	55.5*
Cc1cc(NC(=O)CCC(=O)N(C2CC2)C2(C(=O)NC3CCCC3)CCC(C)CC2)no1 (configuration not stated)	0.4	0.3	-0.79	58.6*	7.2	71.2*
CCOc1ccccc1OCC(=O)O	1.2	1.2	-0.00478	-20.0	2.6	-19.0
Cc1cc(C)n(-c2nc(NCc3cccnc3)c3c4c(sc3n2)COC(C)(C)C4)n1	0.6	0.4	0.0198	39.4	8.1	58.8*
CC(=O)c1cccc(NC(=S)NC(=O)C(C)C)c1	0.6	0.5	0.542	40.0	1.5	52.3*
Cc1ccc(CSc2nc3c(c(=O)[nH]2)CCC3)cc1	0.9	0.4	-0.462	11.9	-1.0	56.1*
Cc1cc(C(F)F)nn1CC(=O)NCc1ccc(Cl)cc1Cl	·	·	-1.09	·	5.0	·
O=c1[nH]c(C2CCCN(S(=O)(=O)c3ccccc3)C2)nc2c1nnn2Cc1ccccc1 (configuration not stated)	0.6	0.2	-1.77	44.3	4.3	80.7*
C=CCOc1cccc(C2C(C(=O)c3ccc(C)o3)=C(O)C(=O)N2c2nccs2)c1 (configuration not stated)	0.5	0.6	-5.1*	46.7	78.3*	41.3
COC(=O)C1=C(C)Nc2nc(-c3ccccc3)nn2C1c1ccc(C)o1 (configuration not stated)	0.3	0.3	-2.03	65.9*	13.9	70.6*
CCOc1cc(-c2c(C#N)c(N)nc3c2CCCC3)ccc1O	0.4	0.6	-0.229	60.7*	·	35.9
Cc1ccccc1C(=O)NC(=S)Nc1sc2c(c1C#N)CCC(C)C2 (configuration not stated)	0.7	0.4	-0.656	33.7	-1.6	62.8*
COC(=O)c1cc2sc(Cl)cc2n1Cc1nc(-c2cccc(C)c2)oc1C	1.1	0.9	0.0975	-8.6	5.7	12.1
COc1ccc(Cn2nnc3c(=O)[nH]c(C4CCCN(C(=O)c5ccccc5)C4)nc32)cc1 (configuration not stated)	·	·	1.22	·	·	·
CSC1=N/C(=C\c2cccc(F)c2)C(=O)S1	1.1	1.2	-0.0352	-10.4	3.8	-18.7
COC(=O)c1ccc(N2C(=O)CC(N(C)Cc3ccccc3)C2=O)cc1 (configuration not stated)	0.9	1.1	0.323	5.7	4.0	-14.6
O=C1C2C3C=CC([C@@H]2C(=O)N1C1CCCCC1)[C@H]1C(=O)N(C2CCCCC2)C(=O)C31 (some centres not stated)	0.9	1	0.0878	6.2	6.8	-0.3
Cc1ccc(Nc2c([N+](=O)[O-])c(=O)n(C)c3ccccc23)cc1C	0.4	1.2	-1.36	63.8*	1.8	-19.1
SMILES	CYP2C19 activ	CYP2C9 activ	Cav32 inh	CYP2C19 inhib	HIV Rev-RRE inh	CYP2C9 inhib
COc1ccc(N(CC(=O)N2CCc3ccccc32)S(=O)(=O)c2c(C)n[nH]c2C)cc1	0.6	0.2	0.0345	40.0	4.4	76.4*
Cc1cc(C)n(-c2nc3ccccc3c3nc(C)nn23)n1	1.1	0.9	-0.0347	-5.7	·	7.0
CC1(C)c2[nH]c3ccccc3c2C[C@H]2C(=O)N(Cc3ccccc3F)C(=O)N21	·	·	0.486	·	·	·
COc1ccc(C)cc1S(=O)(=O)N(C)CC(=O)N1CCC(C)CC1	·	·	-0.967	·	1.0	·
Nn1c(SCC(=O)N2CCc3ccccc3C2)nnc1-c1cccs1	0.7	0.9	0.667	32.3	-1.7	9.4
O=C(CN1CCCN(Cc2ccc(F)cc2Cl)C1=O)NC1CCCCCC1	1	1	-3.97	1.4	10.8	0.7
CC1(C)CC(=O)C2=C(C1)Nc1ncnn1C2c1ccccn1 (configuration not stated)	1	1	1.08	-1.7	6.0	-0.5
CCCc1nnc(NC(=O)CCC(=O)Nc2ccc(F)cc2)s1	0.9	0.7	-0.0539	13.8	2.5	27.9
CSc1ncccc1C(=O)OCc1ccc(COC(=O)c2cccnc2SC)cc1	0.9	1	·	5.1	1.4	3.4
CSc1ccc(CNc2ccc(C)c(C)c2)cc1	0	1	-0.835	98.3*	-2.2	0.0
COc1cccc2[nH]c3c(N4CCN(Cc5ccc6c(c5)OCO6)CC4)ncnc3c12	0.1	0.2	·	93.6*	8.4	84.8*
COc1ccccc1NC(=O)CN(Cc1ccco1)C(=O)c1cccs1	0.8	0.7	-0.499	16.2	0.9	27.1
COc1ccccc1NC(=O)N1CCn2c(nc3ccccc32)C1	0.8	0.9	0.063	22.3	6.4	9.6
O=c1nc2ccccc2c2n1CC(CN1CCN(c3cccc(Cl)c3)CC1)N2 (configuration not stated)	1.2	1.3	-2.18	-15.2	6.2	-30.5
O=CNCCCc1nc2ccccc2n1Cc1cccc2ccccc12	0	0.1	0.312	97.3*	6.0	91.3*
CCc1cc(=O)oc2c(C)c(O)c(CN3CCCCC3)cc12	0.9	0.7	0.931	7.7	8.7	32.6
CCOc1ccc(S(=O)(=O)Nc2cc(Sc3ncn[nH]3)c3oc(=O)sc3c2)cc1	0.3	0.3	-0.0202	69.0*	0.1	66.8*
